Measured values taken from ChEMBL document CHEMBL4334451, “Natural Alkaloid Berberine Activity against Pseudomonas aeruginosa MexXY-Mediated Aminoglycoside Resistance: In Silico and in Vitro Studies” (J Nat Prod, 2019).
Activity calls are given as the source filed them. No cut-off for these calls is given here.

What was measured:
Type in all cases: protein-complex assay
[1] = biological target: T1, MexXY/OprM (Pseudomonas aeruginosa (strain ATCC 15692 / DSM 22644 / CIP 104116 / JCM14847 / LMG 12228 / 1C / PRS 101 / PAO1)) (UniProt Q51487+Q9ZNG9+Q9ZNG8); test: Inhibition of MexXY/OPRM in Pseudomonas aeruginosa AR61 assessed as bacterial growth up to 320 ug/ml incubated for 24 to 48 hrs by broth microdilution method
Summary of the method: (§1)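 Broth microdilution following CLSI guidelines, with P. aeruginosa ATCC 27853 as reference strain. Berberine was tested at 2-fold concentrations from 10 to 320 µg/ml, dissolved in 50% DMSO/50% methanol, with the top concentration set to keep final DMSO close to 1%. Plates were incubated at 37°C and read for visible growth at 24 and 48 h.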

[2] = biological target: T1, MexXY/OprM (Pseudomonas aeruginosa (strain ATCC 15692 / DSM 22644 / CIP 104116 / JCM14847 / LMG 12228 / 1C / PRS 101 / PAO1)); test: Inhibition of MexXY/OPRM in Pseudomonas aeruginosa C98 assessed as bacterial growth up to 320 ug/ml incubated for 24 to 48 hrs by broth microdilution method
Summary of the method: (§2)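 Broth microdilution per CLSI, with P. aeruginosa ATCC 27853 as reference strain, in 2-fold dilution series. Plates were incubated at 37°C and read for visible growth at 24 and 48 h. Berberine stock was in 50% DMSO/50% methanol, with final DMSO kept near 1%. Berberine was tested at 10–320 µg/ml, alone or at a fixed level with serial tobramycin.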

[3] = biological target: T1, MexXY/OprM (Pseudomonas aeruginosa (strain ATCC 15692 / DSM 22644 / CIP 104116 / JCM14847 / LMG 12228 / 1C / PRS 101 / PAO1)); test: Inhibition of MexXY/OPRM in Pseudomonas aeruginosa C86 assessed as reduction in bacterial resistance to tobramycin by measuring tobramycin MIC at 80 ug/ml incubated for 24 to 48 hrs by broth microdilution method (reference value: 128 ug/ml); summary of the method: as §2
[4] = biological target: T1, MexXY/OprM (Pseudomonas aeruginosa (strain ATCC 15692 / DSM 22644 / CIP 104116 / JCM14847 / LMG 12228 / 1C / PRS 101 / PAO1)); test: Inhibition of MexXY/OPRM in Pseudomonas aeruginosa C83 assessed as reduction in bacterial resistance to tobramycin by measuring tobramycin MIC at 80 ug/ml incubated for 24 to 48 hrs by broth microdilution method (reference value: 128 ug/ml)
[5] = biological target: T1, MexXY/OprM (Pseudomonas aeruginosa (strain ATCC 15692 / DSM 22644 / CIP 104116 / JCM14847 / LMG 12228 / 1C / PRS 101 / PAO1)); test: Inhibition of MexXY/OPRM in Pseudomonas aeruginosa AR51 assessed as bacterial growth up to 320 ug/ml incubated for 24 to 48 hrs by broth microdilution method; summary of the method: as §1
[6] = biological target: T1, MexXY/OprM (Pseudomonas aeruginosa (strain ATCC 15692 / DSM 22644 / CIP 104116 / JCM14847 / LMG 12228 / 1C / PRS 101 / PAO1)); test: Inhibition of MexXY/OPRM in Pseudomonas aeruginosa C103 assessed as bacterial growth up to 320 ug/ml incubated for 24 to 48 hrs by broth microdilution method; summary of the method: as §1
[7] = biological target: T1, MexXY/OprM (Pseudomonas aeruginosa (strain ATCC 15692 / DSM 22644 / CIP 104116 / JCM14847 / LMG 12228 / 1C / PRS 101 / PAO1)); test: Inhibition of MexXY/OPRM in Pseudomonas aeruginosa C25 assessed as reduction in bacterial resistance to tobramycin by measuring tobramycin MIC at 80 ug/ml incubated for 24 to 48 hrs by broth microdilution method (reference value: 16 ug/ml)
[8] = biological target: T1, MexXY/OprM (Pseudomonas aeruginosa (strain ATCC 15692 / DSM 22644 / CIP 104116 / JCM14847 / LMG 12228 / 1C / PRS 101 / PAO1)); test: Inhibition of MexXY/OPRM in Pseudomonas aeruginosa C95 assessed as reduction in bacterial resistance to tobramycin by measuring tobramycin MIC at 80 ug/ml incubated for 24 to 48 hrs by broth microdilution method (reference value: 32 ug/ml); summary of the method: as §2
[9] = biological target: T1, MexXY/OprM (Pseudomonas aeruginosa (strain ATCC 15692 / DSM 22644 / CIP 104116 / JCM14847 / LMG 12228 / 1C / PRS 101 / PAO1)); test: Inhibition of MexXY/OPRM in Pseudomonas aeruginosa C76 assessed as reduction in bacterial resistance to tobramycin by measuring tobramycin MIC at 80 ug/ml incubated for 24 to 48 hrs by broth microdilution method (reference value: 32 ug/ml)
[10] = biological target: T1, MexXY/OprM (Pseudomonas aeruginosa (strain ATCC 15692 / DSM 22644 / CIP 104116 / JCM14847 / LMG 12228 / 1C / PRS 101 / PAO1)); test: Inhibition of MexXY/OPRM in Pseudomonas aeruginosa C89 assessed as reduction in bacterial resistance to tobramycin by measuring tobramycin MIC at 80 ug/ml incubated for 24 to 48 hrs by broth microdilution method (reference value: >128 ug/ml); summary of the method: as §2
[11] = biological target: T1, MexXY/OprM (Pseudomonas aeruginosa (strain ATCC 15692 / DSM 22644 / CIP 104116 / JCM14847 / LMG 12228 / 1C / PRS 101 / PAO1)); test: Inhibition of MexXY/OPRM in Pseudomonas aeruginosa C54 assessed as bacterial growth up to 320 ug/ml incubated for 24 to 48 hrs by broth microdilution method; summary of the method: as §1
[12] = biological target: T1, MexXY/OprM (Pseudomonas aeruginosa (strain ATCC 15692 / DSM 22644 / CIP 104116 / JCM14847 / LMG 12228 / 1C / PRS 101 / PAO1)); test: Inhibition of MexXY/OPRM in Pseudomonas aeruginosa AR48 assessed as reduction in bacterial resistance to tobramycin by measuring tobramycin MIC at 80 ug/ml incubated for 24 to 48 hrs by broth microdilution method (reference value: 32 ug/ml)
[13] = biological target: T1, MexXY/OprM (Pseudomonas aeruginosa (strain ATCC 15692 / DSM 22644 / CIP 104116 / JCM14847 / LMG 12228 / 1C / PRS 101 / PAO1)); test: Inhibition of MexXY/OPRM in Pseudomonas aeruginosa C70 assessed as bacterial growth up to 320 ug/ml incubated for 24 to 48 hrs by broth microdilution method; summary of the method: as §1
[14] = biological target: T1, MexXY/OprM (Pseudomonas aeruginosa (strain ATCC 15692 / DSM 22644 / CIP 104116 / JCM14847 / LMG 12228 / 1C / PRS 101 / PAO1)); test: Inhibition of MexXY/OPRM in Pseudomonas aeruginosa C60 assessed as reduction in bacterial resistance to tobramycin by measuring tobramycin MIC at 80 ug/ml incubated for 24 to 48 hrs by broth microdilution method (reference value: >128 ug/ml)
[15] = biological target: T1, MexXY/OprM (Pseudomonas aeruginosa (strain ATCC 15692 / DSM 22644 / CIP 104116 / JCM14847 / LMG 12228 / 1C / PRS 101 / PAO1)); test: Inhibition of MexXY/OPRM in Pseudomonas aeruginosa C61 assessed as bacterial growth up to 320 ug/ml incubated for 24 to 48 hrs by broth microdilution method; summary of the method: as §1
[16] = biological target: T1, MexXY/OprM (Pseudomonas aeruginosa (strain ATCC 15692 / DSM 22644 / CIP 104116 / JCM14847 / LMG 12228 / 1C / PRS 101 / PAO1)); test: Inhibition of MexXY/OPRM in Pseudomonas aeruginosa C83 assessed as bacterial growth up to 320 ug/ml incubated for 24 to 48 hrs by broth microdilution method; summary of the method: as §1
[17] = biological target: T1, MexXY/OprM (Pseudomonas aeruginosa (strain ATCC 15692 / DSM 22644 / CIP 104116 / JCM14847 / LMG 12228 / 1C / PRS 101 / PAO1)); test: Inhibition of MexXY/OPRM in Pseudomonas aeruginosa K767 assessed as reduction in bacterial resistance to tobramycin by measuring tobramycin MIC at 80 ug/ml incubated for 24 to 48 hrs by broth microdilution method (reference value: 0.25 ug/ml); summary of the method: as §2
[18] = biological target: T1, MexXY/OprM (Pseudomonas aeruginosa (strain ATCC 15692 / DSM 22644 / CIP 104116 / JCM14847 / LMG 12228 / 1C / PRS 101 / PAO1)); test: Inhibition of MexXY/OPRM in Pseudomonas aeruginosa AR48 assessed as reduction in bacterial resistance to tobramycin by measuring fold reduction in tobramycin MIC at 80 ug/ml incubated for 24 to 48 hrs by broth microdilution method
[19] = biological target: T1, MexXY/OprM (Pseudomonas aeruginosa (strain ATCC 15692 / DSM 22644 / CIP 104116 / JCM14847 / LMG 12228 / 1C / PRS 101 / PAO1)); test: Inhibition of MexXY/OPRM in Pseudomonas aeruginosa C51 assessed as bacterial growth up to 320 ug/ml incubated for 24 to 48 hrs by broth microdilution method; summary of the method: as §1
[20] = biological target: T1, MexXY/OprM (Pseudomonas aeruginosa (strain ATCC 15692 / DSM 22644 / CIP 104116 / JCM14847 / LMG 12228 / 1C / PRS 101 / PAO1)); test: Inhibition of MexXY/OPRM in Pseudomonas aeruginosa AR48 assessed as bacterial growth up to 320 ug/ml incubated for 24 to 48 hrs by broth microdilution method; summary of the method: as §1
[21] = biological target: T1, MexXY/OprM (Pseudomonas aeruginosa (strain ATCC 15692 / DSM 22644 / CIP 104116 / JCM14847 / LMG 12228 / 1C / PRS 101 / PAO1)); test: Inhibition of MexXY/OPRM in Pseudomonas aeruginosa C84 assessed as bacterial growth up to 320 ug/ml incubated for 24 to 48 hrs by broth microdilution method; summary of the method: as §2
[22] = biological target: T1, MexXY/OprM (Pseudomonas aeruginosa (strain ATCC 15692 / DSM 22644 / CIP 104116 / JCM14847 / LMG 12228 / 1C / PRS 101 / PAO1)); test: Inhibition of MexXY/OPRM in Pseudomonas aeruginosa C67 assessed as bacterial growth up to 320 ug/ml incubated for 24 to 48 hrs by broth microdilution method; summary of the method: as §1
[23] = biological target: T1, MexXY/OprM (Pseudomonas aeruginosa (strain ATCC 15692 / DSM 22644 / CIP 104116 / JCM14847 / LMG 12228 / 1C / PRS 101 / PAO1)); test: Inhibition of MexXY/OPRM in Pseudomonas aeruginosa C60 assessed as reduction in bacterial resistance to tobramycin by measuring fold reduction in tobramycin MIC at 80 ug/ml incubated for 24 to 48 hrs by broth microdilution method
[24] = biological target: T1, MexXY/OprM (Pseudomonas aeruginosa (strain ATCC 15692 / DSM 22644 / CIP 104116 / JCM14847 / LMG 12228 / 1C / PRS 101 / PAO1)); test: Inhibition of MexXY/OPRM in Pseudomonas aeruginosa C25 assessed as reduction in bacterial resistance to tobramycin by measuring fold reduction in tobramycin MIC at 80 ug/ml incubated for 24 to 48 hrs by broth microdilution method
[25] = biological target: T1, MexXY/OprM (Pseudomonas aeruginosa (strain ATCC 15692 / DSM 22644 / CIP 104116 / JCM14847 / LMG 12228 / 1C / PRS 101 / PAO1)); test: Inhibition of MexXY/OPRM in Pseudomonas aeruginosa C30 assessed as bacterial growth up to 320 ug/ml incubated for 24 to 48 hrs by broth microdilution method; summary of the method: as §1

COc1ccc2cc3[n+](cc2c1OC)CCc1cc2c(cc1-3)OCO2 [BERBERINE]
inhibition [1]: inactive | inhibition [2]: inactive | MIC [3]: 16 µg/mL | MIC [4]: 32 µg/mL | inhibition [5]: inactive | inhibition [6]: inactive | MIC [7]: 1 µg/mL | MIC [8]: 4 µg/mL | MIC [9]: 16 µg/mL | MIC [10]: 64 µg/mL | inhibition [11]: inactive | MIC [12]: 8 µg/mL | inhibition [13]: inactive | MIC [14]: 64 µg/mL | inhibition [15]: inactive | inhibition [16]: inactive | MIC [17]: 0.125 µg/mL | fold change (FC) [18]: > 2 | inhibition [19]: inactive | inhibition [20]: inactive | inhibition [21]: inactive | inhibition [22]: inactive | fold change (FC) [23]: > 2 | fold change (FC) [24]: 16 | inhibition [25]: inactive
